# From PubChem
# EP2 modulator = EP2 receptor modulators, cAMP readout, primary screen, cell-based, HTRF cAMP, PGE2 stimulation; EP2-expressing cells, cAMP HTRF FRET, PGE2 co-stimulation; induction, % at 25 µM; hit rate 0.83% among 260,000;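 active means compounds whose cAMP rise, as percent of the full-agonist control response, exceeds 60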;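 further: rat C6 glioma line stably carrying human EP2 under a CMV promoter; the protocol text gives 20 µM as final concentration; 100% = response of wells given 1 µM PGE2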
# Target sequence (P43116 whole entry, looked up): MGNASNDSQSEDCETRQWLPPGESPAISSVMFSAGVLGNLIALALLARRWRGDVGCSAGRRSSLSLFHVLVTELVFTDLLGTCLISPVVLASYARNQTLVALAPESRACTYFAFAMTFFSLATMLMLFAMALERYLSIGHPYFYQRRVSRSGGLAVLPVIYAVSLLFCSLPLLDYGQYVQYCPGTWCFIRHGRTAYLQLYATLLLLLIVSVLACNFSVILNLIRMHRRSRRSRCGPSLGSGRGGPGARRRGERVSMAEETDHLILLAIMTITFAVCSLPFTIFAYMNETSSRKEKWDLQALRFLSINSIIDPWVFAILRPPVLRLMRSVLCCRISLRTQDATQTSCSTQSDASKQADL
# NPY Y2 blocker = NPY-Y2 receptor antagonists, primary screen, cell-based. Neuropeptide Y receptor type 2 (Homo sapiens), P49146. NPY-Y2 expressing cells, antagonist mode. inhibition, % at 2.7 µM. hit rate 0.99% among 140,000. AID 793, 2007; in the data active means inhibition above about 17%;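 further: 0% = vehicle with agonist challenge and 100% = reference antagonist with challenge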
# EP2 antag = human EP2 receptor antagonists, primary screen, TR-FRET cAMP, C6 glioma cells; Prostaglandin E2 receptor EP2 subtype (Homo sapiens), P43116; C6 glioma cells expressing human EP2; cells stimulated with saturating PGE2; inhibition, % at 25 µM; hit rate 0.52% among 260,000;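 active means percent inhibition above 40 after rounding to a whole number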;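 further: rat C6 glioma host cells with rolipram phosphodiesterase inhibitor present; the protocol text gives 20 µM as final concentration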
# NPY Y1 blocker = NPY-Y1 receptor antagonists, primary screen, cell-based | HEK293-CNG Y1 cells, membrane potential fluorescence; NPY at EC95, then isoproterenol | inhibition, % at 3.6 µM | hit rate 1% among 200,000;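 active means inhibition above the campaign mean inhibition of all tested compounds plus 3 SD, cut at about 20% in these data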;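 further: 0% = DMSO wells given NPY plus isoproterenol and 100% = isoproterenol alone without NPY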
# Target sequence (P25929 whole entry, looked up): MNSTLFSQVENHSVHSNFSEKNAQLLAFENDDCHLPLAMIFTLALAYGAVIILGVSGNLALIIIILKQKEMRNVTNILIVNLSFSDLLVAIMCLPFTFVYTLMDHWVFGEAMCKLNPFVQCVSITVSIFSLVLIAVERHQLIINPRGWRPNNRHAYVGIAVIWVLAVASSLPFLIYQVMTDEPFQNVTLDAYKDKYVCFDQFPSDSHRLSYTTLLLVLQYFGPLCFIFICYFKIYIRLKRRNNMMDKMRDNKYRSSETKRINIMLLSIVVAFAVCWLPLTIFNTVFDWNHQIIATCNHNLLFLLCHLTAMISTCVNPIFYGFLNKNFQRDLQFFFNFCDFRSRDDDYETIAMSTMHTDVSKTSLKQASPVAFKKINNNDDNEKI
#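 Test system: HEK293 cells co-expressing NPY Y1 receptor and cyclic-nucleotide gated channel; Also added: NPY (25 nM), isoproterenol (1 µM), Ro 20-1724 (25 µM); Compound dosing: one concentration, 3.6 µM, in 0.4% DMSO; Timing: dye 3 h, compound 60 min room temperature, stimulation 45 min; Technique: Membrane-potential fluorescent dye readout.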
# NPY-Y1 PAM-ag = NPY-Y1 receptor potentiators or agonists, primary screen, cell-based; activation, % at 3.6 µM; hit rate 0.37% among 220,000; NPY-Y1 expressing cells, potentiator/agonist activation; in the data active means activation above about 33%, passing the limit was not always enough;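 further: cells stimulated with NPY at EC10 then isoproterenol at EC100; 0% = low agonist plus stimulus and 100% = saturating agonist plus stimulus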
# NPY-Y2 PAM-ag = NPY-Y2 potentiators or agonists, primary screen, cell-based | Neuropeptide Y receptor type 2 (Homo sapiens), P49146 | cells expressing NPY-Y2, potentiator/agonist read-out | activation, % at 3.6 µM | AID 1359, 2008 | hit rate 0.45% among 220,000; in the data active means activation above about 27%;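 further: cells stimulated with NPY near EC25 plus isoproterenol at EC100; 0% = vehicle plus submaximal agonist and 100% = vehicle plus saturating agonist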
# NPY-Y1 confirm = NPY-Y1 potentiators or agonists, confirmation, cell-based. hit rate 20% among 280. activation, % at 3.6 µM. cell-based NPY-Y1 potentiator/agonist assay. shares compounds with NPY-Y1 PAM-ag; in the data active means activation above about 45%;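 further: cells challenged with NPY at its EC10 plus isoproterenol stimulus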
# NPY-Y2 counter = NPY-Y2 potentiators or agonists, counter-screen for NPY-Y1 potentiator project, cell-based, fluorescence. shares compounds with NPY-Y1 PAM-ag. HEK293-CNG cells, membrane-potential fluorescence (FLIPR), 1536-well. activation, % at 3.6 µM. hit rate 20% among 280. AID 1649, 2009; in the data active means activation above about 33%
# NPY-Y1 ag = NPY-Y1 direct agonists without NPY, confirmation, counter-screen for NPY-Y1 potentiator project, cell-based, fluorescence; shares compounds with NPY-Y1 PAM-ag; HEK293 Y1-CNGC, membrane potential fluorescence, agonist mode; activation, % at 3.6 µM; hit rate 50% among 280; AID 1697, 2009;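 active means percent activation above the mean of DMSO-only control wells plus 3 SD of those wells, cut at about 18% in these data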;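 further: cells challenged with isoproterenol plus Ro 20-1724 with no NPY in test wells; Y1 agonism lowers isoproterenol-driven cAMP and reduces probe fluorescence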
# NPY-Y2 ag = NPY-Y2 direct agonists without NPY, counter-screen for NPY-Y1 potentiator project, cell-based, fluorescence | shares compounds with NPY-Y1 PAM-ag | hit rate 67% among 280 | activation, % at 3.6 µM | HEK293 Y2-CNGC, membrane potential fluorescence, agonist mode;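 active means activation above the solvent-only control wells' mean plus 3 SD, cut at about 11% in these data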;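 further: 0% = DMSO with isoproterenol and 100% = 40 nM NPY maximal response; agonism lowers cAMP so well fluorescence drops in active wells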
# CNGC inh 2 = CNGC cAMP sensor activity inhibitors, counter-screen for NPY-Y1 potentiator/agonist project, cell-based, HEK293-CNG parental, membrane potential fluorescence, Y1 set; shares compounds with NPY-Y1 PAM-ag; isoproterenol cAMP; inhibition, % at 3.6 µM; hit rate 42% among 280;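 active means inhibition above the mean of stimulated solvent-only control wells plus 3 SD, cut at about 22% in these data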;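 further: 0% = isoproterenol-stimulated DMSO wells and 100% = unstimulated DMSO wells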
# The depositor's hits bear a star; . = not tested or not shown. Compounds with a hit are over-represented: about 2.8% of the library has one in this group of screens.
SMILES,EP2 modulator,NPY Y2 blocker,EP2 antag,NPY Y1 blocker,NPY-Y1 PAM-ag,NPY-Y2 PAM-ag,NPY-Y1 confirm,NPY-Y2 counter,NPY-Y1 ag,NPY-Y2 ag,CNGC inh 2
Cc1ccccc1NCC(=O)N/N=C/c1c[nH]c2ccccc12,-93.3,.,13.6,-10.1,46.2*,15.3,28.6,24.5,26.5*,17.8*,28.8*
Cc1n[nH]c(C)c1NC(=O)CSc1nccc(-c2ccc(Br)cc2)n1,-13.7,.,9.3,.,.,.,.,.,.,.,.
COC(=O)c1ccc(NC(=O)CN2CCN(c3ccccc3C)CC2)cc1,-3.2,10.2,3.4,13.0,54.2*,9.7,-37.4,-25.9,-22.1,-4.2,-26.6
O=C(Nc1ccc(Cl)cc1Cl)NC1CCN(S(=O)(=O)c2ccc(F)cc2)CC1,-18.0,.,7.9,.,47.8*,5.5,42.0,30.5,18.1*,12.9*,14.2
O=C1NC(=NCc2ccccc2)S/C1=C\c1ccccc1,-21.9,1.3,16.7,3.6,-21.0,-4.8,.,.,.,.,.
CC1(C)Cc2c(sc(NC(=O)COc3cccc4ccccc34)c2C#N)C(C)(C)N1,-26.2,.,10.0,.,-47.1,-41.7,.,.,.,.,.
N/C(=N\OC(=O)/C=C/c1ccccc1)c1ccccc1,-15.2,8.7,-2.7,5.6,105.4*,-8.4,-13.3,-10.6,-2.9,-3.8,-6.5
CCOc1ccc(Nc2nc(Nc3ccc(O)cc3)nc(C)c2[N+](=O)[O-])cc1,-12.5,.,10.0,-9.2,40.2*,24.7,26.7,22.5,5.3,15.5*,20.2
CCOc1ccccc1NC(=O)C1C2C=CC(O2)C1C(=O)O (centres undefined),32.7,2.1,9.4,1.4,57.4*,10.8,8.7,-0.3,-8.8,5.1,-2.0
Cc1ccc(C(O)CN2CCC3(CC2)CC(O)c2cc(Cl)ccc2O3)cc1C (centres undefined),-86.9,.,6.5,.,.,.,.,.,.,.,.
O=C(O)c1ccccc1N/N=C/C1=C(N2CCOCC2)C(=C\c2ccccc2)/CC1,43.8,.,12.9,.,28.6,19.2,.,.,.,.,.
O=C(Nc1ccc(OC(F)F)c(Cl)c1)c1ccccn1,-42.6,.,5.0,-1.5,39.4*,-3.4,9.7,-4.4,-9.0,-10.0,1.4
COC(=O)c1ccc(C(=O)OC)c(NC(=O)CSc2nc(-c3ccco3)cc(C(F)(F)F)n2)c1,.,0.8,.,-0.4,2.9,6.8,.,.,.,.,.
CCOc1ccc(N2C(=O)C(CC(=O)Nc3ccc(F)cc3)N(Cc3ccccn3)C2=S)cc1 (centres undefined),-30.2,.,2.4,-11.7,42.1*,10.8,46.8*,32.3,35.1*,46.5*,41.0*
COc1ccc2c(c1)cc(C)c1nn(CC(=O)NC3CC3)c(=O)n12,50.4,.,.,.,.,.,.,.,.,.,.
C=CCc1ccc(O)c(-c2cc(CC=C)ccc2O)c1,32.1,.,6.0,-7.9,33.4*,14.8,21.9,11.2,12.0,16.2*,21.0
O=C(CN1c2ccccc2Sc2ccccc21)NNC(=O)Nc1cccc(Cl)c1,-21.8,.,9.5,.,50.0*,8.7,47.9*,30.3,45.5*,36.2*,39.9*
CN(C)c1ccc(NC(=O)CSc2nc3ccccc3c(=O)n2C2CCCCC2)cc1,6.6,-5.1,7.0,-10.0,15.7,-5.5,.,.,.,.,.
Cc1ccc(NC(=S)N(Cc2ccco2)C(C)c2cccs2)c(Cl)c1 (centres undefined),35.9,.,4.0,10.4,-12.4,-0.2,.,.,.,.,.
COc1ccccc1Oc1ccc(-c2cnc3ccccc3n2)cc1[N+](=O)[O-],-73.1,.,4.3,3.1,46.6*,18.8,36.2,23.9,37.6*,20.6*,0.2
C=CCn1c2cc(C)sc2c2cnn(Cn3nnc4ccccc43)c(=O)c21,-3.9,.,.,.,.,.,.,.,.,.,.
Cc1cccc(C)c1Nc1c(-c2ccccn2)nc2ccccn12,51.6,.,10.6,-7.1,46.1*,26.9,47.8*,33.6*,39.3*,41.0*,30.5*
CC(C)Cn1c(N)c(C(=O)COC(=O)c2cnc(Cl)c(Cl)c2)c(=O)n(C)c1=O,-26.5,.,8.2,-3.3,41.6*,24.5,38.0,41.8*,33.3*,24.0*,15.9
CCCn1c(-c2ccco2)n[nH]c1=S,23.9,.,13.5,.,.,.,.,.,.,.,.
Cc1nn(-c2ccccc2)c(C)c1/C=N/n1cnnc1,18.1,.,9.5,-0.1,11.8,1.1,.,.,.,.,.
SMILES,EP2 modulator,NPY Y2 blocker,EP2 antag,NPY Y1 blocker,NPY-Y1 PAM-ag,NPY-Y2 PAM-ag,NPY-Y1 confirm,NPY-Y2 counter,NPY-Y1 ag,NPY-Y2 ag,CNGC inh 2
COc1ccccc1NC(=O)c1ccc(Br)o1,-11.3,3.5,12.6,5.9,-36.6,-4.1,.,.,.,.,.
Cc1ccc(S(=O)(=O)Nc2nc3ccccc3nc2Nc2cccc(S(=O)(=O)N3CCCC3)c2)cc1,-8.1,.,7.1,-14.0,44.9*,18.2,74.3*,70.7*,66.6*,65.3*,43.8*
O=c1[nH]c2ccccc2n1Cc1ccc(Cl)cc1,8.1,2.5,7.5,5.6,0.3,0.1,.,.,.,.,.
N#C/C(=C\c1c[nH]c2ccccc12)c1nnc2n1CCCCC2,-0.6,0.5,3.4,1.6,-1.5,7.9,.,.,.,.,.
Cc1cc(N/N=C/c2ccncc2)nc2ccccc12,-17.8,.,7.7,5.5,-2.9,3.4,.,.,.,.,.
CSc1nc(N(C)CCO)c2sc3nc(-c4ccco4)c4c(c3c2n1)CCC4,10.7,-2.4,17.4,-0.4,4.3,13.2,.,.,.,.,.
CCn1c(SCC(=O)N2CCCc3ccccc32)nnc1C(C)C,-12.9,.,8.2,.,.,.,.,.,.,.,.
C=CC(=O)N1c2ccccc2Sc2ccc(NC(=O)OCC)cc21,-20.1,2.9,32.8,-2.8,42.0*,20.0,23.8,17.4,19.8*,13.1*,14.7
